MrgX1 ag – activates human MrgX1 receptor signaling; Q96LB2; MrgX1-HEK293 cells, Fluo-4 calcium fluorescence, agonist mode; active compounds read high; B-score at 10 µM; 0.44% of 310,000 active; AID 588627;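 active = calcium response B-score plate-corrected fluorescence ratio at least 3 library SD, with starting fluorescence B-score inside 5 SD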
Target sequence (Q96LB2 whole entry, looked up): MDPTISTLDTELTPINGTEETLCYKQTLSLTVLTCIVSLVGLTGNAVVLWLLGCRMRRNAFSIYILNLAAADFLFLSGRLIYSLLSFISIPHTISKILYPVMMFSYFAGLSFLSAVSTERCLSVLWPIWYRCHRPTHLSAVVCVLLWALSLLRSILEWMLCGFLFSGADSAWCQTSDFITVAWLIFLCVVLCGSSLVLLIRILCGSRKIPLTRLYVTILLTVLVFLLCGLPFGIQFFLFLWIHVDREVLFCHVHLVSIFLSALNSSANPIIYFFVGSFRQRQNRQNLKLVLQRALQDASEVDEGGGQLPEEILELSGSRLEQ
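Material: MrgX1-expressing HEK293 cells; input: 15,000 cells per well; doses: test compound given as first of three sequential additions; schedule: overnight plating before 1 h dye loading; technique: Fluo-4 NW calcium-flux fluorescence, kinetic read; evaluation: baseline-normalised fluorescence change ratio, B-scored; control set: plate-wise positive and negative controls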
RGS4 pot – potentiators or activators of RGS4; 0.92% of 310,000 active; HEK293 M3R/inducible RGS4, carbachol calcium flux Fluo4; active compounds read low; AID 463111; B-score at 10 µM;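 active = B-score of the integrated calcium signal more than 4 SD below the library mean, with starting fluorescence not abnormally high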;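 note: negative B-score means reduced calcium response which marks RGS4 activation or potentiation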
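System: HEK293 FlpIn-TREx cells, stable M3R, doxycycline-inducible RGS4. Timing: overnight RGS4 induction, 30 min dye load 37 °C, 20 min compound RT. Also added: carbachol, ECmax concentration. Measured by: Fluo4 fluorescence kinetic imaging of calcium. Evaluation: integrated calcium ratio converted to B score.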
RGS4 block – inhibitors of human RGS4; P49798; AID 463165; B-score at 10 µM; 0.45% of 310,000 active; HEK293 M3R/RGS4 inducible, Fluo-4 calcium flux; active compounds read high; triggered by carbachol at its EC20;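 active = B-score, a plate-corrected calcium signal, over three deviations above library mean, with baseline fluorescence within five deviations of library mean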;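 note: RGS4 expression induced by doxycycline in cells with stable M3 receptor; B-score is computed from the integrated fluorescence ratio over baseline after carbachol; higher B-score means a larger calcium signal and so more RGS4 inhibition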
Target sequence (P49798 whole entry, looked up): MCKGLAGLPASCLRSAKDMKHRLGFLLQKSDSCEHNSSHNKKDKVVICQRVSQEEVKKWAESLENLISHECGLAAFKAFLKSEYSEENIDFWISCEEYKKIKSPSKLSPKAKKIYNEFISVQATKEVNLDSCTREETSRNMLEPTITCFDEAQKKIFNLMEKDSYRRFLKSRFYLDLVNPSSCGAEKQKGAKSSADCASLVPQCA
MrgX1 allo act – human MrgX1 positive allosteric modulation, primary screen. Q96LB2. B-score at 10 µM. MrgX1-HEK293, Fluo-4 calcium flux, FDSS; active compounds read high. 0.63% of 310,000 active;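 active = plate-corrected calcium response at least 3 library SD above typical, normal starting fluorescence, not activating the receptor alone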;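 note: compound read alongside a low EC10 to EC30 dose of BAM8-22 agonist; peak minus trough fluorescence over baseline measured at the second addition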
Kir21 block – inhibitors of mouse Kir2.1 inward-rectifier potassium channel. B-score at 10 µM. P35561. 0.85% of 310,000 active. HEK293-Kir2.1, FluxOR thallium flux fluorescence; active compounds read low;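 active = fluorescence ratio B-score at or below minus 3 SD of library scores, with starting-brightness B-score within 2 SD, cut at about -4.2 in these data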;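 note: channel flux triggered by added potassium and thallium sulfate stimulus; B-score of peak minus minimum fluorescence over baseline after thallium stimulus; more negative B-score means stronger Kir2.1 block with less thallium influx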
MrgX1 antagonist – human MrgX1 receptor antagonism, primary screen | MRGX1-HEK293 calcium flux, Fluo-4, BAM8-22 antagonism; active compounds read low | Q96LB2 | B-score at 10 µM | 1.3% of 310,000 active | AID 588676;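 active = calcium-response B-score plate-corrected more than 3 library SD below zero, starting fluorescence within 5 deviations, no agonist response on first addition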;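 note: peak minus trough fluorescence over baseline after final BAM8-22 challenge near maximal dose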
MrgX1 PAM conf – confirmation of human MrgX1 receptor positive allosteric modulators | shares compounds with MrgX1 allo act | MrgX1-HEK293, Fluo-4 calcium fluorescence, FDSS | activation (ratio percentage), % at 10 µM | 13% of 1,200 active;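 active = ratio at least 3 SD above the weak peptide control, stable starting fluorescence, no direct agonism earlier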;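 note: compound followed by low BAM8-22 agonist challenge near EC20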
HEK293 Ca flux – counter-screen for MrgX1 antagonists: effect in parental HEK293 cells | AID 624111 | shares compounds with MrgX1 antagonist | fluorescence ratio F(max-min)/F0 at 10 µM | Fluo-4 calcium fluorescence, FDSS | 2% of 4,000 active;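 active = duplicate-averaged calcium fluorescence ratio at least three times the standard deviation of buffer wells, a nonspecific response in parental cells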
HEK293 Ca counter – MrgX1 allosteric activator counter-screen hit in parental HEK293 cells; shares compounds with MrgX1 antagonist; parental HEK293 calcium flux, Fluo-4 fluorescence ratio; active compounds read high; fluorescence ratio F(max-min)/F0 at 10 µM; 0.4% of 4,000 active; AID 624114;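 active = calcium fluorescence ratio, averaged over duplicates, at least 3 SD of the buffer-well ratio, meaning a nonspecific response in receptor-free cells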;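 note: untransfected parental HEK293 lacking MrgX1 used as counterscreen for MrgX1 allosteric activators; fluorescence change taken during the second addition on a kinetic imager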
HEK293 Ca cntr2 – MrgX1 activator counter-screen hit in parental HEK293 cells. AID 624115. fluorescence ratio F(max-min)/F0 at 10 µM. 8.7% of 4,000 active. Fluo-4 calcium fluorescence (FDSS); active compounds read high. shares compounds with MrgX1 antagonist;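 active = calcium fluorescence ratio at least three times the spread of buffer wells, meaning a non-specific response in parental cells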
Large screens that a line does not name were inactive (follow-up assays come after a bar, where shown). This is a sample that favours compounds with a hit; in the whole collection about 4.1% have one here.

CCOC(=O)c1ccc(NC(=S)NCCCN2CCCC2=O)cc1	MrgX1 allo act 8.6 | MrgX1 PAM conf inactive | HEK293 Ca flux inactive | HEK293 Ca counter inactive | HEK293 Ca cntr2 inactive
Cc1cccc(C(=O)NNS(=O)(=O)c2ccccc2)c1O	none
Cc1ccc(OCc2n[nH]c(=S)n2-c2ccc(Br)cc2)cc1	MrgX1 allo act 7.6 | MrgX1 PAM conf inactive | HEK293 Ca flux inactive | HEK293 Ca counter inactive | HEK293 Ca cntr2 inactive
Cc1c(NS(=O)(=O)c2ccccc2)c(=O)n(-c2ccccc2)n1C	none
COc1cccc(C(=O)Nc2nnc(-c3ccccc3)s2)c1OC	MrgX1 allo act 10 | MrgX1 PAM conf inactive | HEK293 Ca flux inactive | HEK293 Ca counter inactive | HEK293 Ca cntr2 inactive
O=C(CSc1cccc[n+]1[O-])Nc1ccccc1Oc1ccccc1	none
COc1ccc(N(C(=O)COc2cccc(C)c2)S(=O)(=O)c2ccc(C)cc2)cc1	MrgX1 allo act 18 | MrgX1 PAM conf inactive | HEK293 Ca flux inactive | HEK293 Ca counter inactive | HEK293 Ca cntr2 inactive
COc1ccc(-c2cc(OC)c3c(C)oc(C)c3c(=O)c2)cc1OC	none
COc1cc(OC)cc(C(=O)N[C@H](C(=O)OCC(=O)NC(=O)c2cccn2C)C(C)C)c1	none
Cn1c(N2CCOCC2)nc2c1c(=O)n(Cc1ccc(Cl)c(Cl)c1)c(=O)n2C	none (no result: RGS4 pot, RGS4 block, Kir21 block)
CCC[C@@H](CN[C@@H](CNC)C(C)C)NCCCCc1ccccc1	none
COc1ccc(C(=O)N2CCOC23CCN(c2ncccn2)CC3)cc1	none
CCOC(=O)Cc1csc(NC(=O)c2ccc(Br)cc2)n1	MrgX1 allo act 11.6 | MrgX1 PAM conf inactive | HEK293 Ca flux inactive | HEK293 Ca counter inactive | HEK293 Ca cntr2 inactive
CCOc1ccc(N2C(=O)C3=C(C(c4ccc(Cl)cc4)=NCCN3)C2c2cccnc2)cc1 (centres undefined)	none
NCc1cccc(-n2cccn2)c1	none
COc1ccc(C2=CC(c3c(C)nn(-c4ccccc4)c3Cl)n3nnnc3N2)cc1OC (centres undefined)	MrgX1 allo act 7 (no result: RGS4 pot, RGS4 block, Kir21 block) | MrgX1 PAM conf inactive | HEK293 Ca flux inactive | HEK293 Ca counter inactive | HEK293 Ca cntr2 inactive
CCN(CC)S(=O)(=O)c1cc(C(=O)Nc2ccc(Cl)cn2)ccc1C	MrgX1 allo act 20 | MrgX1 PAM conf 12% | HEK293 Ca flux inactive | HEK293 Ca counter inactive | HEK293 Ca cntr2 inactive
COc1ccc(C2(C(=O)Nc3ccc(OC)cc3OC)CCCC2)cc1	MrgX1 allo act 12 | MrgX1 PAM conf inactive | HEK293 Ca flux inactive | HEK293 Ca counter inactive | HEK293 Ca cntr2 inactive
CC1CCCC(NC(=O)Cn2cc3c(n2)CCCCC3)C1C (centres undefined)	MrgX1 allo act 6.5 | MrgX1 PAM conf inactive | HEK293 Ca flux inactive | HEK293 Ca counter inactive | HEK293 Ca cntr2 inactive
CCC1(CC)Cc2ccccc2C(N)=C1C#N	MrgX1 allo act 15 | MrgX1 PAM conf inactive | HEK293 Ca flux inactive | HEK293 Ca counter inactive | HEK293 Ca cntr2 inactive
CC(=O)NCC(=O)NC1CCCc2c1cnn2-c1ccc(C(C)(C)C)cc1 (centres undefined)	MrgX1 allo act 9 | MrgX1 PAM conf inactive | HEK293 Ca flux inactive | HEK293 Ca counter inactive | HEK293 Ca cntr2 inactive
CCn1c(/N=C/c2ccccc2NS(=O)(=O)c2ccc(C)cc2)nc2ccccc21	MrgX1 allo act 14 (no result: RGS4 pot, RGS4 block, Kir21 block) | MrgX1 PAM conf inactive | HEK293 Ca flux inactive | HEK293 Ca counter inactive | HEK293 Ca cntr2 inactive
Cc1oc2ccc(O)cc2c1C(=O)c1ccc(F)cc1	MrgX1 allo act 6.8 | MrgX1 PAM conf inactive | HEK293 Ca flux inactive | HEK293 Ca counter inactive | HEK293 Ca cntr2 inactive
Cc1ccc(S(=O)(=O)ON2C(=O)c3ccccc3C2=O)c(C)c1	MrgX1 allo act 36 (no result: RGS4 pot, RGS4 block, Kir21 block) | MrgX1 PAM conf inactive | HEK293 Ca flux inactive | HEK293 Ca counter inactive | HEK293 Ca cntr2 inactive
CS(=O)(=O)N(CC(=O)Nc1cccnc1)c1ccc2c(c1)OCO2	none
N#CC1=C(N)OC2=C(CCc3ccccc32)C1c1ccccc1 (centres undefined)	MrgX1 allo act 9.7 | MrgX1 PAM conf inactive | HEK293 Ca flux inactive | HEK293 Ca counter inactive | HEK293 Ca cntr2 inactive
CCOC(=O)Cc1csc(NC(=O)COc2ccccc2OC)n1	MrgX1 allo act 12.4 | MrgX1 PAM conf inactive | HEK293 Ca flux inactive | HEK293 Ca counter inactive | HEK293 Ca cntr2 inactive
COc1ccccc1Nc1nnc(SCc2cc(=O)n3ccsc3n2)s1	none
CC(C)(C)NC(=O)CSc1nc(-c2ccccc2)cc(=O)[nH]1	none
Cc1ccc(S(=O)(=O)N2CCCCC2)cc1C(=O)NC1CC(C)(C)NC(C)(C)C1	none
COc1ccc(-n2nc3c(c2NC(=O)C(C)C)CSC3)cc1	none
Nc1ccc(Cl)cc1C(=O)OCC(=O)NC1CCS(=O)(=O)C1 (centres undefined)	MrgX1 allo act 16 | MrgX1 PAM conf inactive | HEK293 Ca flux inactive | HEK293 Ca counter inactive | HEK293 Ca cntr2 inactive
N=C1/C(=C\c2ccc(-c3cc(Cl)cc(Cl)c3)o2)C(=O)N=C2SC=C(c3ccccc3)N12	none
O=C(CC1Sc2ccccc2NC1=O)OC(C(=O)NCCc1ccccc1)c1cccnc1 (centres undefined)	MrgX1 allo act 8.5 | MrgX1 PAM conf inactive | HEK293 Ca flux inactive | HEK293 Ca counter inactive | HEK293 Ca cntr2 inactive
CC(C)(C)C(=O)Cn1c(=N)n(Cc2ccccc2)c2ccccc21	none
CS(=O)(=O)c1ccc2nc(NC(=O)C3COc4ccccc4O3)sc2c1 (centres undefined)	MrgX1 allo act 6.6 | MrgX1 PAM conf inactive | HEK293 Ca flux inactive | HEK293 Ca counter inactive | HEK293 Ca cntr2 inactive
COCc1ccc(CN2CCC(N3CCC(C(=O)N4CCCC4)CC3)CC2)o1	MrgX1 allo act 8.9 | MrgX1 PAM conf inactive | HEK293 Ca flux inactive | HEK293 Ca counter inactive | HEK293 Ca cntr2 inactive
Cc1cccc(NC(=O)NC(C)CCc2ccccc2)c1 (centres undefined)	none
Cn1c(=N)n(CC(=O)c2cccs2)c2ccccc21	none
Oc1ccc(NC(=S)Nc2ccc(O)cc2)cc1	MrgX1 allo act 10 | MrgX1 PAM conf inactive | HEK293 Ca flux inactive | HEK293 Ca counter inactive | HEK293 Ca cntr2 inactive
CSc1ncccc1C(=O)NC1CC(C)(C)Cc2c1cnn2-c1ccccc1C (centres undefined)	MrgX1 allo act 17 | MrgX1 PAM conf inactive | HEK293 Ca flux inactive | HEK293 Ca counter inactive | HEK293 Ca cntr2 inactive

Assay outcomes deposited in PubChem BioAssay by Johns Hopkins Ion Channel Center.
